From PubChem BioAssay
Compounds with a hit are over-represented: about 3.4% of the library has one in this group of screens.
A3A deaminase – human APOBEC3A DNA deaminase inhibition. P31941. hit rate 0.41% among 330,000. inhibition, % at 20 µM. recombinant A3A, FAM/TAMRA ssDNA deamination fluorescence;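 active = at least 40% inhibition at 20 µM here, with at most 30% in a related deaminase screen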;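 also: plate controls were A3A with DMSO for no effect and wells lacking A3A enzyme for full effect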
PolyA inh – blocks polyadenylation in yeast reporter cells | activity score, % at 12 µM | hit rate 0.02% among 300,000 | S. cerevisiae SKY197-pL101 polyadenylation reporter, beta-gal luminescence; efflux-impaired pdr1/pdr3 knockout yeast; score 100 = 6 SD above DMSO;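 active = lowest replicate activity score at least 50, where 100 means six control SD above control mean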;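 also: yeast exposed to compound for 9 h at 30 °C; higher score means more reporter readthrough which indicates perturbed polyadenylation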
APOBEC3G inh – blocks human APOBEC3G single-stranded DNA deamination | Q9HC16 | recombinant A3G, ssDNA deamination FAM/TAMRA fluorescence | inhibition, % at 20 µM | hit rate 0.28% among 330,000 | AID 493012;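 active = inhibition of at least 40% at 20 µM, with no more than 30% in the related APOBEC3A deaminase screen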;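 also: plate controls were DMSO wells with A3G for no effect and wells lacking A3G enzyme for full effect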
UCH37 DUB inh – human UCH37 deubiquitinating enzyme inhibition. Q9Y5K5. hit rate 0.33% among 330,000. inhibition, % (concentration not given with the values). purified proteasome/UCH37, Ub-AMC cleavage fluorescence. AID 588478;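 active = mean inhibition over replicate wells above about 20%, limit read from the data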;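 also: 0% = compound-free wells with enzyme and 100% = wells lacking proteasome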
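assay system = human UCH37 enzyme supplied as purified proteasome complex | amount = proteasome at 0.15 nM in the dispensed enzyme solution | schedule = 30 min compound-proteasome preincubation then 25 min substrate reaction, room temperature | measured by = fluorescence, ex 355 nm, em 460 nm | benchmarks = no-proteasome wells (full inhibition) and compound-free wells (no inhibition)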
Arr AP2 block – inhibitors of human beta-arrestin and AP2 interaction; FITC-arrestin peptide / GST-AP2 beads, flow cytometry; AP2 beta2 appendage carries R879A mutation; inhibition, % at 10 µM; hit rate 0.31% among 340,000; AID 504490;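 active = inhibition above a set limit, near 3 SD of compounds lacking own fluorescence, cut at about 54% in these data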;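 also: plate controls were DMSO wells for no effect and 5 µM unlabelled arrestin peptide for full effect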
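Assay system: GST-AP2 R879A bound to glutathione beads, E. coli-expressed; Medium: PBS with 0.05% Tween 20 and 0.1% BSA; Also added: fluorescein-tagged arrestin peptide at 50 nM final; Timing: 12 min plus 1 h, RT; Measured by: flow cytometry, FL1 (488/535 nm); Evaluation: percent drop in bead-associated FITC signal.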
AHR activator – activators of human aryl hydrocarbon receptor; activation, % at 5 µM; hit rate 2.5% among 320,000; AHR-responsive luciferase reporter cells, luminescence; in the data active = activation above about 47%;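 also: 0% = vehicle wells and 100% = reference agonist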
Target sequence (P35869 whole entry, looked up): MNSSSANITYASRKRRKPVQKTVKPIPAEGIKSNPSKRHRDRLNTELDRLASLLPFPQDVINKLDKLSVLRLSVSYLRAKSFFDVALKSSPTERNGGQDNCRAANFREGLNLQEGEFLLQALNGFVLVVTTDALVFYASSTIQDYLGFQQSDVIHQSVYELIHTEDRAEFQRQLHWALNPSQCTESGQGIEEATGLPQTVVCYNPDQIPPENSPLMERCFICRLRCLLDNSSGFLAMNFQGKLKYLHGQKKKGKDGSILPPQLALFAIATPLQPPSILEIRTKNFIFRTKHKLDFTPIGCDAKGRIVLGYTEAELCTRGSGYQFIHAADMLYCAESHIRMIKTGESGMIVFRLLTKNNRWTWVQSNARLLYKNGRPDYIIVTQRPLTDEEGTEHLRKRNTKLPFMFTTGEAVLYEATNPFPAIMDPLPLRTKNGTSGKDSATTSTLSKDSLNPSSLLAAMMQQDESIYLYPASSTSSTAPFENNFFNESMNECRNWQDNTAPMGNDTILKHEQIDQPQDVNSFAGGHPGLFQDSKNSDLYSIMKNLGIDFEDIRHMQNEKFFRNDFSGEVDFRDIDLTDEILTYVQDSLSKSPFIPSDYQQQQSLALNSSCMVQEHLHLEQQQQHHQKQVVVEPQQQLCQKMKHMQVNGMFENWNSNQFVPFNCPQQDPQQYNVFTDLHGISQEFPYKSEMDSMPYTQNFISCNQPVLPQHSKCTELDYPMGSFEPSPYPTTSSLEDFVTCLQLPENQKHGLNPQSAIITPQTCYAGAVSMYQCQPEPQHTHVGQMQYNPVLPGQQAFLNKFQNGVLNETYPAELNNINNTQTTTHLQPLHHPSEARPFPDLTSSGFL
* = called active by the depositor; i = inactive; . = not tested or not shown.

SMILES | A3A deaminase | PolyA inh | APOBEC3G inh | UCH37 DUB inh | Arr AP2 block | AHR activator
COc1ccc(-c2cc(C(=O)Nc3cccnc3)c3ccccc3n2)cc1OC | -4.0 | -1.1 | -11.1 | -25.0 | 4.0 | 66.8*
COc1ccc(Cl)cc1NC(=O)CC(C)=NNC(=O)CCc1ccccc1 | . | . | . | -0.8 | . | .
CC(=NNc1cc(C)nc(-c2ccccc2)n1)c1cccc([N+](=O)[O-])c1 | . | . | . | 5.0 | . | .
CC(C)(C)c1ccc(NNC(=O)C2CCC2)cc1 | -0.3 | 0.1 | 0.1 | . | 19.1 | 72.7*
Cc1cc(N/N=C/c2ccncc2)nc2ccccc12 | . | 4.0 | . | . | 27.0 | .
COC(=O)c1[nH]c2ccc(C)cc2c1NC(=O)C1=COCCO1 | 1.4 | 0.1 | -1.3 | -3.0 | 28.7 | 67.6*
Cc1nn(-c2ccc(F)cc2)c(Cl)c1C=NNC(=O)c1ccc(O)cc1 | . | . | . | 1.9 | . | .
Cc1ccccc1Nc1nc(-c2sc(NC(=O)c3cccc(Cl)c3)nc2C)cs1 | -2.4 | 0.2 | -6.4 | . | . | 42.0
Cn1cc([N+](=O)[O-])c(C(=O)NN=Cc2c[nH]c3ccccc23)n1 | . | . | . | 7.8 | . | .
COc1ccccc1Nc1ncnc2c1cnn2-c1cccc(C)c1 | 4.5 | -8.7 | -3.6 | -11.2 | -0.6 | 51.5*
O=C(CN(Cc1ccccc1)C(=O)c1ccco1)NCc1ccc(F)cc1 | -0.3 | -7.5 | 0.9 | -2.4 | 16.5 | 2.0
CN(C)c1ccc(C=NN(CCC(=O)NC(C)(C)C)C2=NS(=O)(=O)c3ccccc32)cc1 | . | . | . | 1.8 | . | .
O=C(NN=C/C=C/c1ccccc1[N+](=O)[O-])c1cc(-c2cccnc2)nc2ccccc12 | . | . | . | 3.0 | . | .
CC12CCC(C(=O)Nc3cc(Cl)ccc3Cl)(CC1=NO)C2(C)C (stereo not drawn) | . | . | . | 3.5 | . | .
Cc1ccnc(Nc2nc(-c3sc(C)nc3C)cs2)c1 | -3.0 | 6.5 | -8.1 | 1.8 | 1.7 | 2.8
Cc1cc(C(=O)NN=Cc2cc(Br)c(Br)o2)n[nH]1 | . | . | . | 6.5 | . | .
CCN(CC)c1ccc(C=NNC(=O)c2cccc(S(=O)(=O)Nc3ccccc3OC)c2)cc1 | . | . | . | -49.0 | . | .
COc1ccccc1NC(=O)/C=C/c1cc([N+](=O)[O-])ccc1OC(F)F | -0.3 | -7.1 | -5.9 | 1.5 | -4.8 | 49.0*
Cc1c(/C=C2\NC(=O)NC2=O)c2ccccc2n1C | -7.0 | -1.7 | -7.9 | 9.7 | 2.4 | 75.4*
COCCNC(=O)C(=O)NN=C(C)CC(=O)Nc1ccc(Cl)cc1Cl | . | . | . | -2.8 | . | .
COc1cc2cnc(-c3ccsc3)cc2cc1OC | -0.2 | . | 1.7 | 1.2 | -3.6 | 48.8*
COc1ccc(NC(=O)CC2Nc3ccccc3NC2=O)c([N+](=O)[O-])c1 (stereo not drawn) | 1.8 | 2.3 | -8.6 | -1.6 | 0.1 | 5.8
O=C(Cn1nnc(-c2ccccc2Cl)n1)NCc1ccc2c(c1)OCO2 | -3.3 | -3.4 | -7.1 | 1.5 | 9.7 | 64.0*
COc1ccc(Nc2nc(C)cc(C)c2C#N)cc1 | -3.6 | -11.9 | -4.6 | -13.6 | 10.4 | 65.4*
CC(C)c1ccc(N=C2N=C(N)c3ccccc32)cc1 | -3.6 | 16.0 | -6.4 | 8.6 | 21.9 | 47.8*
SMILES | A3A deaminase | PolyA inh | APOBEC3G inh | UCH37 DUB inh | Arr AP2 block | AHR activator
Nn1c(-c2ccccc2)nc2cc(Cl)ccc2c1=O | -6.1 | 13.1 | -6.6 | . | 6.9 | 52.5*
CNC(=O)c1[nH]cnc1C(=O)Nc1cccc(OC)c1 | -3.0 | 3.6 | 4.1 | 6.3 | 6.8 | 57.0*
COc1ccc(-c2nn(-c3ccccc3)cc2CO)cc1OC | -7.6 | 4.4 | -11.4 | 3.3 | -3.4 | 51.2*
NC(=O)Cc1nc(-c2ccc(Br)cc2)cs1 | -2.9 | 6.5 | -8.4 | 0.8 | -3.4 | 2.6
O=C(NN=Cc1ccco1)c1cccc(S(=O)(=O)Nc2ccccc2Cl)c1 | . | . | . | 1.0 | . | .
COC(=O)c1[nH]c2cc(C)ccc2c1NC(=O)CN1CCN(C(=O)c2ccco2)CC1 | 0.7 | -6.7 | -3.9 | -1.6 | -1.1 | 67.3*
CC(=NNC(=O)c1cccc(S(=O)(=O)N2CCCC2)c1)c1cccs1 | . | . | . | 3.2 | . | .
CCN(CC)c1ccc(/C=C(/C#N)C(=O)NCc2ccccc2)o1 | -3.1 | -5.5 | -20.2 | 8.4 | 12.0 | -7.9
COc1ccc(C(C)=NNC(=O)c2ccc(-c3ccccc3)cc2)c(F)c1 | . | . | . | -3.8 | . | .
CC(=NNC(=O)c1cccc(S(=O)(=O)N2CCCCC2)c1)c1ccc(C)o1 | . | . | . | 3.6 | . | .
Cc1ccc(-c2n[nH]c(=S)n2N=Cc2cccs2)cc1 | . | . | . | 4.8 | . | .
O=C1CSC(=S)N1N=Cc1ccc(O)c(O)c1O | . | . | . | 14.7 | . | .
CCOc1ccc(Nc2nc(C)cc(C)c2C#N)cc1 | -4.3 | -6.6 | -7.3 | -120.7 | 13.3 | 79.7*
Cc1ccc(Cl)cc1Nc1nc(-c2sc(NC(=O)c3ccco3)nc2C)cs1 | -4.5 | 16.0 | -8.9 | -3.9 | 1.2 | 28.5
COCCCN1C(=O)c2ccc(C(=O)Nc3ccccc3OC)cc2C1=O | 11.9 | -30.9 | -6.1 | 2.7 | 1.8 | 67.3*
O=C(O)CN1C(=O)/C(=C/c2ccc(N3CCCCC3)o2)SC1=S | 14.8 | 105.6* | 0.3 | 8.8 | -4.5 | -1.4
COC(=O)NN=C1CC(=NNC(=O)OC)c2ccccc21 | . | . | . | 2.9 | . | .
O=C(Nc1ccccn1)Nc1ccccc1[N+](=O)[O-] | -0.2 | -3.8 | -2.7 | 5.2 | -9.2 | 49.0*
COc1ccc(OC)c(-c2csc(NC(=O)CSc3ccc([N+](=O)[O-])cc3)n2)c1 | 3.5 | -10.0 | -6.1 | 33.1* | 3.2 | 37.6
COc1ccccc1C(=O)Nc1cc(Cl)ccc1-n1cncn1 | 6.0 | 10.9 | -8.2 | -2.3 | -10.0 | 49.4*
Cc1ccc(NC(=O)COC(=O)CCOc2ccccc2C)cc1 | -0.6 | 14.2 | -7.1 | 2.1 | 21.2 | 1.5
CCN(CC)S(=O)(=O)c1ccc2nc(NC(=O)c3cccs3)sc2c1 | -7.6 | -11.8 | -10.3 | -2.0 | -0.8 | 71.6*
O=c1c2ccccc2nc(COc2ccccc2)n1/N=C/c1c[nH]c2ccccc12 | 0.9 | -4.7 | -1.7 | . | 0.5 | 63.0*
CCN(CC)S(=O)(=O)c1ccc2nc(NC(=O)c3ccco3)sc2c1 | -1.8 | -5.8 | -3.9 | 5.2 | -5.3 | 4.4
Cc1cccc(CCN2C(N(C)C)=NC[C@@H]2CC(C)C)c1 | 0.2 | . | -4.0 | 33.5* | -0.8 | 4.8
COc1cccc(C=NNc2snc(SC)c2C#N)c1 | . | . | . | 5.6 | . | .
Cc1nc2c(c(C)c1C#N)C(=O)c1ccccc1-2 | -1.6 | -20.0 | -3.3 | -0.6 | -3.0 | 72.0*
COc1ccc2[nH]c(N=Nc3ccccc3C)c(O)c2c1 | 21.3 | -9.4 | 7.2 | 3.1 | -27.3 | 65.2*
NC1=NC(=Nc2ccccc2)c2ccccc21 | -1.8 | -8.6 | -5.3 | 4.9 | -5.4 | -4.7
Cc1cccc(Nc2n[nH]c(C)c2[N+](=O)[O-])c1 | -0.5 | 12.8 | -5.7 | 4.3 | 0.7 | 59.2*
